ChEMBL document CHEMBL5303300, “EUbOPEN Chemogenomics Library - Multiplex” (2023)
Values joined by “and” are separate entries in the source; they are usually repeats but may differ in a detail not shown here. Equal entries are not always repeated.

Test system: HEK-293T
Experiment: Multiplex assay against HEK293T
Format: toxicity, cell-based
Settings: human, number of replicates 2
Summary of the method: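 Values for tubulin, mitochondrial-mass and membrane-permeability phenotypes are per cents of cells with healthy nuclei. These cells were identified by CellPathfinder machine-learning gating of live cells that had been stained at seeding with Hoechst33342, BioTracker Green Microtubule Cytoskeleton Dye, MitoTracker Red and Annexin V Alexa Fluor 680 and imaged on a CQ1 microscope at 37°C and 5% CO2 after compound addition. The gating first set Hoechst high-intensity objects apart from normal cells, then split normal cells into healthy, pyknosed or fragmented nuclei, and pyknosed cells into mitotic or apoptotic.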

[1] = 12 h, 1 µM, compound concentration 1 uM
[2] = 12 h, 10 µM, compound concentration 10 uM
[3] = 24 h, 1 µM, compound concentration 1 uM
[4] = 24 h, 10 µM, compound concentration 10 uM
[5] = 48 h, 1 µM, compound concentration 1 uM
[6] = 48 h, 10 µM, compound concentration 10 uM

COc1cc(Br)c(S(=O)(=O)Nc2ccc(C(F)(F)F)c(O[C@@H]3CCN(C)C3)c2)cc1OC
Population Apoptotic (%) [1]: 35% and 41% | Population Fragmented Nuclei (%) [1]: 4% and 3% | Population Healthy Nuclei (%) [1]: 83% and 84% | Population Hoechst High Intensity Objects (%) [1]: 8% and 6% | Population Membrane Permeable-Phenotype (%) [1]: 3% and 4% | Population Mitochondria Different-Phenotype (%) [1]: 14% and 12% | Population Mitotic Cells (%) [1]: 64% and 58% | Population Normal (%) [1]: 91% and 93% | Population Pyknosed Nuclei (%) [1]: 11% and 12% | Population Tubulin-Different-Phenotype (%) [1]: 48% and 41% | Total Cell Count [1]: 739 and 648 | Population Apoptotic (%) [2]: 60% and 67% | Population Fragmented Nuclei (%) [2]: 5% and 3% | Population Healthy Nuclei (%) [2]: 78% | Population Hoechst High Intensity Objects (%) [2]: 11% and 8% | Population Membrane Permeable-Phenotype (%) [2]: 3% and 5% | Population Mitochondria Different-Phenotype (%) [2]: 31% and 22% | Population Mitotic Cells (%) [2]: 39% and 32% | Population Normal (%) [2]: 88% and 91% | Population Pyknosed Nuclei (%) [2]: 16% and 17% | Population Tubulin-Different-Phenotype (%) [2]: 76% and 59% | Total Cell Count [2]: 481 and 500 | Population Apoptotic (%) [3]: 38% and 42% | Population Fragmented Nuclei (%) [3]: 4% and 5% | Population Healthy Nuclei (%) [3]: 86% | Population Hoechst High Intensity Objects (%) [3]: 7% and 8% | Population Membrane Permeable-Phenotype (%) [3]: 2% and 3% | Population Mitochondria Different-Phenotype (%) [3]: 2% and 3% | Population Mitotic Cells (%) [3]: 61% and 57% | Population Normal (%) [3]: 92% and 91% | Population Pyknosed Nuclei (%) [3]: 8% | Population Tubulin-Different-Phenotype (%) [3]: 26% and 23% | Total Cell Count [3]: 1282 and 991 | Population Apoptotic (%) [4]: 59% and 43% | Population Fragmented Nuclei (%) [4]: 9% and 6% | Population Healthy Nuclei (%) [4]: 78% and 83% | Population Hoechst High Intensity Objects (%) [4]: 9% and 8% | Population Membrane Permeable-Phenotype (%) [4]: 1% and 4% | Population Mitochondria Different-Phenotype (%) [4]: 10% and 6% | Population Mitotic Cells (%) [4]: 40% and 56% | Population Normal (%) [4]: 90% and 91% | Population Pyknosed Nuclei (%) [4]: 12% and 9% | Population Tubulin-Different-Phenotype (%) [4]: 51% and 30% | Total Cell Count [4]: 764 and 718 | Population Apoptotic (%) [5]: 14% and 8% | Population Fragmented Nuclei (%) [5]: 15% and 9% | Population Healthy Nuclei (%) [5]: 82% and 87% | Population Hoechst High Intensity Objects (%) [5]: 9% | Population Membrane Permeable-Phenotype (%) [5]: 4% and 3% | Population Mitochondria Different-Phenotype (%) [5]: 0% | Population Mitotic Cells (%) [5]: 85% and 91% | Population Normal (%) [5]: 90% | Population Pyknosed Nuclei (%) [5]: 2% | Population Tubulin-Different-Phenotype (%) [5]: 13% and 11% | Total Cell Count [5]: 3360 and 2392 | Population Apoptotic (%) [6]: 25% and 20% | Population Fragmented Nuclei (%) [6]: 13% | Population Healthy Nuclei (%) [6]: 82% and 84% | Population Hoechst High Intensity Objects (%) [6]: 9% | Population Membrane Permeable-Phenotype (%) [6]: 5% and 6% | Population Mitochondria Different-Phenotype (%) [6]: 0% | Population Mitotic Cells (%) [6]: 75% and 80% | Population Normal (%) [6]: 90% | Population Pyknosed Nuclei (%) [6]: 4% and 2% | Population Tubulin-Different-Phenotype (%) [6]: 24% and 13% | Total Cell Count [6]: 1611 and 1583

CCCN(CCc1cccs1)[C@H]1CCc2c(O)cccc2C1 [ROTIGOTINE]
Population Apoptotic (%) [1]: 43% and 35% | Population Fragmented Nuclei (%) [1]: 3% and 1% | Population Healthy Nuclei (%) [1]: 83% and 85% | Population Hoechst High Intensity Objects (%) [1]: 9% and 5% | Population Membrane Permeable-Phenotype (%) [1]: 1% and 2% | Population Mitochondria Different-Phenotype (%) [1]: 13% and 14% | Population Mitotic Cells (%) [1]: 56% and 64% | Population Normal (%) [1]: 90% and 94% | Population Pyknosed Nuclei (%) [1]: 12% | Population Tubulin-Different-Phenotype (%) [1]: 50% and 48% | Total Cell Count [1]: 619 and 758 | Population Apoptotic (%) [2]: 39% and 66% | Population Fragmented Nuclei (%) [2]: 3% and 2% | Population Healthy Nuclei (%) [2]: 88% | Population Hoechst High Intensity Objects (%) [2]: 8% and 5% | Population Membrane Permeable-Phenotype (%) [2]: 4% and 2% | Population Mitochondria Different-Phenotype (%) [2]: 13% and 17% | Population Mitotic Cells (%) [2]: 60% and 33% | Population Normal (%) [2]: 91% and 94% | Population Pyknosed Nuclei (%) [2]: 7% and 8% | Population Tubulin-Different-Phenotype (%) [2]: 66% and 65% | Total Cell Count [2]: 592 and 535 | Population Apoptotic (%) [3]: 20% and 41% | Population Fragmented Nuclei (%) [3]: 6% and 5% | Population Healthy Nuclei (%) [3]: 89% and 88% | Population Hoechst High Intensity Objects (%) [3]: 8% | Population Membrane Permeable-Phenotype (%) [3]: 2% | Population Mitochondria Different-Phenotype (%) [3]: 3% | Population Mitotic Cells (%) [3]: 80% and 58% | Population Normal (%) [3]: 91% | Population Pyknosed Nuclei (%) [3]: 3% and 6% | Population Tubulin-Different-Phenotype (%) [3]: 30% and 32% | Total Cell Count [3]: 1198 and 930 | Population Apoptotic (%) [4]: 25% and 32% | Population Fragmented Nuclei (%) [4]: 5% and 7% | Population Healthy Nuclei (%) [4]: 89% and 86% | Population Hoechst High Intensity Objects (%) [4]: 8% and 9% | Population Membrane Permeable-Phenotype (%) [4]: 2% and 4% | Population Mitochondria Different-Phenotype (%) [4]: 9% and 5% | Population Mitotic Cells (%) [4]: 74% and 67% | Population Normal (%) [4]: 91% and 90% | Population Pyknosed Nuclei (%) [4]: 5% | Population Tubulin-Different-Phenotype (%) [4]: 50% and 47% | Total Cell Count [4]: 859 and 863 | Population Apoptotic (%) [5]: 5% and 13% | Population Fragmented Nuclei (%) [5]: 18% and 11% | Population Healthy Nuclei (%) [5]: 79% and 85% | Population Hoechst High Intensity Objects (%) [5]: 9% and 10% | Population Membrane Permeable-Phenotype (%) [5]: 5% and 3% | Population Mitochondria Different-Phenotype (%) [5]: 0% | Population Mitotic Cells (%) [5]: 94% and 86% | Population Normal (%) [5]: 90% and 89% | Population Pyknosed Nuclei (%) [5]: 2% | Population Tubulin-Different-Phenotype (%) [5]: 11% and 17% | Total Cell Count [5]: 3231 and 2107 | Population Fragmented Nuclei (%) [6]: 22% and 16% | Population Healthy Nuclei (%) [6]: 76% and 81% | Population Hoechst High Intensity Objects (%) [6]: 9% and 8% | Population Membrane Permeable-Phenotype (%) [6]: 7% and 6% | Population Mitochondria Different-Phenotype (%) [6]: 0% and 1% | Population Mitotic Cells (%) [6]: 83% and 95% | Population Normal (%) [6]: 90% and 91% | Population Pyknosed Nuclei (%) [6]: 1% and 2% | Population Tubulin-Different-Phenotype (%) [6]: 22% and 24% | Total Cell Count [6]: 2378 and 2001

CS(=O)(=O)c1ccc(C(=O)Nc2cccc(COc3ccc(Br)cc3CN3CC[C@H](O)C3)c2)cc1.O=CO
Population Apoptotic (%) [1]: 50% and 69% | Population Fragmented Nuclei (%) [1]: 2% and 3% | Population Healthy Nuclei (%) [1]: 72% and 70% | Population Normal (%) [1]: 87% and 88% | Total Cell Count [1]: 490 and 407 | Population Apoptotic (%) [2]: 46% | Population Fragmented Nuclei (%) [2]: 3% and 2% | Population Healthy Nuclei (%) [2]: 85% | Population Normal (%) [2]: 93% and 94% | Total Cell Count [2]: 467 and 532 | Population Fragmented Nuclei (%) [3]: 6% and 5% | Population Healthy Nuclei (%) [3]: 79% and 76% | Population Normal (%) [3]: 89% and 90% | Total Cell Count [3]: 663 and 599 | Population Apoptotic (%) [4]: 57% and 66% | Population Fragmented Nuclei (%) [4]: 3% and 4% | Population Healthy Nuclei (%) [4]: 80% and 85% | Population Normal (%) [4]: 95% and 91% | Total Cell Count [4]: 543 and 659 | Population Apoptotic (%) [5]: 46% | Population Fragmented Nuclei (%) [5]: 13% and 10% | Population Healthy Nuclei (%) [5]: 80% and 84% | Population Normal (%) [5]: 90% | Total Cell Count [5]: 1404 and 1241 | Population Apoptotic (%) [6]: 32% | Population Fragmented Nuclei (%) [6]: 5% and 6% | Population Healthy Nuclei (%) [6]: 86% | Population Normal (%) [6]: 93% and 92% | Total Cell Count [6]: 812 and 937
